Results filed as inconclusive are left out. Calls of active or inactive are those of the source.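 The calls were made as follows: active = fitted curve reaches caspase activation of 10% of the positive control signal in every replicate test; inconclusive = tests disagree, or a test had a flat mid-level or poor fit; inactive = every replicate test called inactive.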
Test system: not listed separately
Assay: apoptosis induction in A1/BIM co-expressing fibroblasts – cell-based, Flag-A1-IRES-BIM MEF, luminescence, dry powder, set 3, orthogonal assay for A1 inhibitor project, dose response (AID 504409)
Conditions: MEF Flag-A1-IRES-BIM, caspase-Glo luminescence, 3 h; at 35 µM (top of the series)
Procedure, shortened: (§1)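 Test system – mouse embryonic fibroblasts primed with alternate Flag-A1-IRES-BIM construct · Amount – 2500 cells/well · Buffer or medium – RPMI-1640, 10% heat-inactivated FBS · Times – 3 h exposure (37 °C, 5% CO2), 1 h room-temperature detection · Signal – luminescence with CaspaseGlo reagent diluted 1:1 in 50 mM HEPES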

Question: Which caspase activation does the source give for C/C(=N\Nc1nc(N2CCCCC2)nc(N2CCCCC2)n1)c1ccc(F)cc1 here?
Answer: The caspase activation was 0.551% (inactive).

Question: For COc1c([N+](=O)[O-])c(=O)n(C)c2ccccc12, which caspase activation is on record?
Answer: Its caspase activation is 1.51% (inactive).

Question: For COc1ccc(CCNc2nc(N3CCOCC3)nc(N3CCOCC3)n2)cc1OC, which caspase activation is on record?
Answer: Its caspase activation is 0.077% (inactive).

Question: Which caspase activation does the source give for Cc1ccc(Sc2c(Sc3ccc(C)cc3)c3ccccc3n(C)c2=O)cc1 here?
Answer: The caspase activation was -0.308% (inactive).

Question: With O=c1[nH]c2ccccc2c(O)c1[N+](=O)[O-] as the molecule, how does the caspase activation read?
Answer: The caspase activation was 0.941% (inactive).

Question: With COCCn1c(=O)c(Sc2ccc(C)cc2)c(Sc2ccc(C)cc2)c2ccccc21 as the molecule, how does the caspase activation read?
Answer: The caspase activation was -0.209% (inactive).

Question: Which caspase activation does the source give for COc1nc2ccccc2c(Sc2ccc(C)cc2)c1[N+](=O)[O-] here?
Answer: Its caspase activation is 2.16% (inactive).

Question: For CCn1c(=O)c(Sc2ccc(C)cc2)c(Sc2ccc(C)cc2)c2ccccc21, which caspase activation is on record?
Answer: The caspase activation was 2.86% (inactive).

Question: For O=C(COc1ccc(Cl)cc1Cl)NNc1nc(N2CCOCC2)nc(N2CCOCC2)n1, which caspase activation is on record?
Answer: Its caspase activation is -1.06% (inactive).

Question: With COc1ccc(CCNc2nc(N3CCCC3)nc(N3CCCC3)n2)cc1OC as the molecule, how does the caspase activation read?
Answer: The caspase activation was -0.336% (inactive).

Question: For CCn1c(=O)c([N+](=O)[O-])c(Sc2ccc(C)cc2)c2ccccc21, which caspase activation is on record?
Answer: Its caspase activation is 1.63% (inactive).

Question: Which caspase activation does the source give for COc1ccc(N2CCN(c3nc(NCCc4ccc(OC)c(OC)c4)nc(N4CCOCC4)n3)CC2)cc1 here?
Answer: The caspase activation was 0.186% (inactive).

Question: Which caspase activation does the source give for Cc1ccc(Sc2c(Sc3ccc(C)cc3)c3ccccc3n(Cc3ccccc3)c2=O)cc1 here?
Answer: Its caspase activation is -0.908% (inactive).

Question: For Cn1c(=O)c(Sc2ccccn2)c(Sc2ccccn2)c2ccccc21, which caspase activation is on record?
Answer: The caspase activation was 1.87% (inactive).

Test system: MEF Flag-A1-IRES-BIM, caspase-Glo luminescence, 3 h
Assay: as above
Conditions: not given
Procedure, shortened: as §1

Question: With Cc1ccc(S(=O)(=O)c2c([N+](=O)[O-])c(=O)n(C)c3ccccc23)cc1 as the molecule, how does the AC10 read?
Answer: Its AC10 is 4.11 µM.

Question: Which AC10 does the source give for CC1(C)CCC(c2ccc(Cl)cc2)=C(CN2CCN(c3ccc(C(=O)NS(=O)(=O)c4ccc(N[C@H](CCN5CCOCC5)CSc5ccccc5)c(S(=O)(=O)C(F)(F)F)c4)cc3)CC2)C1 here?
Answer: The AC10 was 0.689 µM.

Question: For COCCn1c(=O)c([N+](=O)[O-])c(Sc2ccc(C)cc2)c2ccccc21, which AC10 is on record?
Answer: The AC10 was 15.5 µM.

Question: Which AC10 does the source give for COCCn1c(=O)c([N+](=O)[O-])c(Cl)c2ccccc21 here?
Answer: The AC10 was 1.46 µM.

Question: For O=c1[nH]c2ccccc2c(Cl)c1[N+](=O)[O-], which AC10 is on record?
Answer: The AC10 was 3.38 µM.

Question: With CCn1c(=O)c([N+](=O)[O-])c(Cl)c2ccccc21 as the molecule, how does the AC10 read?
Answer: The AC10 was 1.49 µM.

Question: Which AC10 does the source give for Cn1c(=O)c([N+](=O)[O-])c(Sc2ccccn2)c2ccccc21 here?
Answer: Its AC10 is 3 µM.

Question: With Cn1c(=O)c([N+](=O)[O-])c(S(C)(=O)=O)c2ccccc21 as the molecule, how does the AC10 read?
Answer: Its AC10 is 3.06 µM.

Question: With Cn1c(=O)c([N+](=O)[O-])c(Cl)c2ccccc21 as the molecule, how does the AC10 read?
Answer: The AC10 was 1.84 µM.

— PubChem BioAssay AID504409 (Broad Institute, 2011)
